We go through nine compounds from ChEMBL document CHEMBL4270665, “Biodegradable Amphipathic Peptide Hydrogels as Extended-Release System for Opioid Peptides” (J Med Chem, 2018).

By Ki is commonly meant a dissociation constant, usually derived from enzyme kinetics or from competition with a known ligand. Read a high Ki as a looser hold on the target. As a reminder, the EC50 is the concentration needed to bring the measured effect to its halfway point. Read a high EC50 as weaker potency.

Active and inactive are the calls of the source. The calls are words filed in the database; no cut-off is given here. Starred links: 1 amine or outer side, 2 acyl side, 3 side chain; linkers in the order of their positions; H or OH if unused. Non-standard residues stand in square brackets, D forms with d. Residues, ends and D or L forms follow the SMILES beside them. X1 = O=C1[C@@H](N[*:1])Cc2ccccc2CN1CCC(=O)[*:2]; Dmt = Cc1cc(O)cc(C)c1C[C@H](N)C(=O)O

Data set [1] deals with T1, Mu-type opioid receptor (Homo sapiens, UniProt P35372). Briefly: Displacement of [3H]DAMGO from human MOR expressed in CHO cell membranes after 60 mins by liquid scintillation counting. (In general: Displacement assays read how much labelled ligand stays bound in the presence of the test substance.)
In data set [2] the test system is Mus musculus. Put plainly: Antinociceptive activity in CD1 mouse assessed as increase in tail-flick latency at 0.56 umol, sc co-formulated with H-Phe-Gln-Phe-Gln-Phe-Lys-NH2 measured up to 72 hrs post dose. The format is functional, organism-based. In a few lines: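 Mice received peptide (0.56 μmol/mouse) co-formulated with hydrogelator at 2% (v/w), sc in 150 μL per mouse. Controls were hydrogelator alone or saline. Radiant-heat tail-flick test read as %MPE over time, with AUC calculated. 6−8 mice per group, mean ± SEM. Two-way ANOVA with Bonferroni post hoc test.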
On the technique in general: Thermal pain tests record how soon the animal reacts.

Data set [3] addresses T1, Mu-type opioid receptor. Put plainly: Agonist activity at human MOR expressed in human U2OS cells co-expressing enzyme acceptor-tagged beta-arrestin2 fusion protein assessed as induction of beta-arrestin2 recruitment preincubated for 90 mins measured by PathHunter assay. The format is functional, cell-based.
Data set [4] has as its system Mus musculus. Put plainly: Antinociceptive activity in CD1 mouse assessed as increase in tail-flick latency at 5.8 umol/kg, sc measured after 8 hrs post dose. It counts as functional, organism-based.
Data set [5] deals with T1, Mu-type opioid receptor. Put plainly: Agonist activity at human MOR expressed in CHO cell membranes after 60 mins by [35S]GTPgammaS binding assay. The format is functional. An outline of the steps: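 Membranes from CHO cells stably expressing human MOR; agonist-stimulated [35S]GTPγS binding. Potency given as EC50 and efficacy (full or partial agonism) measured at human MOR.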
Background: GTPγS resists hydrolysis and so accumulates on activated G proteins.

In data set [6] the test system is Mus musculus. Briefly: Antinociceptive activity in CD1 mouse assessed as increase in tail-flick latency at 13 umol/kg, sc measured up to 96 hrs post dose relative to control. The format is functional.
Data set [7] has as its system Mus musculus. Put plainly: Antinociceptive activity in CD1 mouse assessed as increase in tail-flick latency at 4.2 umol/kg, sc measured up to 3 to 4 hrs post dose. It counts as functional, organism-based. An outline of the steps:
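Peptide given as a solution, sc, with a saline control group. Radiant-heat tail-flick test read as %MPE over time, with AUC of the time curves calculated. 6−8 mice per group, mean ± SEM. Two-way ANOVA with Bonferroni post hoc test.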

A short description of data set [8]: Metabolic stability in C57BL/6 mouse hind limb assessed as compound remaining at 150 ul, sc measured after 72 hrs post dose by SPECT/CT analysis. Conditions: read-out: Stability. It counts as ADME, organism-based, Hindlimb. An outline of the steps: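 Hydrogel degradation was followed after subcutaneous injection in mice by determining the hydrogel volume remaining at the injection site, up to 72 h.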

T1 sequence (P35372 whole entry): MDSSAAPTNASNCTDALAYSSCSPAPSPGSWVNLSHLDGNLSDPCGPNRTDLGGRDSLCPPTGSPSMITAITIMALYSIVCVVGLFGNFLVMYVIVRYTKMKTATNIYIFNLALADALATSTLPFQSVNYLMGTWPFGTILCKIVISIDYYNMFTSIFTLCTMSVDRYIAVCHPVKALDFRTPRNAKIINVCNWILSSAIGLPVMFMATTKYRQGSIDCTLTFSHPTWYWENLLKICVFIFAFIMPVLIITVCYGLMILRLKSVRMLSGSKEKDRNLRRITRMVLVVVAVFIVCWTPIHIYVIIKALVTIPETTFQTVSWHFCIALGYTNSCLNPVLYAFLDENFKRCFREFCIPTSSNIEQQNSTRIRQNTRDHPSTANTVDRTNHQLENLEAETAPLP

In turn, `Cc1cc(O)cc(C)c1C[C@H](N)C(=O)N1CCC[C@H]1C(=O)N[C@@H](Cc1ccccc1)C(=O)N[C@@H](Cc1ccccc1)C(=O)N[C@@H](CCC(=O)O)C(=O)N[C@@H](Cc1ccccc1)C(=O)N[C@@H](CCC(N)=O)C(=O)N[C@@H](Cc1ccccc1)C(=O)N[C@@H](CCCCN)C(N)=O` had a Ki at Mu-type opioid receptor [1] of 5 to 141 nM.

In the case of `Cc1cc(O)cc(C)c1C[C@H](N)C(=O)N1CCC[C@H]1C(=O)N[C@@H](Cc1c[nH]c2ccccc12)C(=O)N[C@@H](Cc1ccccc1)C(=O)N[C@@H](CCC(N)=O)C(=O)N[C@@H](Cc1ccccc1)C(=O)N[C@@H](CCC(N)=O)C(=O)N[C@@H](Cc1ccccc1)C(=O)N[C@@H](CCCCN)C(N)=O` (H-[Dmt]PWFQFQFK-NH2), the Ki at Mu-type opioid receptor [1] lay in the range of 5 to 141 nM. In the case of `Cc1cc(O)cc(C)c1C[C@H](N)C(=O)N[C@H](CCCCN)C(=O)N[C@@H](Cc1ccccc1)C(=O)N[C@@H](Cc1ccccc1)C(N)=O`, the result in the data set with Mus musculus [2] and in the data set on Mus musculus [4] was Active. For the same compound, the result on Mu-type opioid receptor [3] was inactive. The compound also registered an EC50 on Mu-type opioid receptor [5] of 0.1 to 0.86 nM. Take `Cc1cc(O)cc(C)c1C[C@H](N)C(=O)N1CCC[C@H]1C(=O)N[C@@H](Cc1c[nH]c2ccccc12)C(=O)N[C@@H](Cc1ccccc1)C(N)=O`: the MPE in the data set with Mus musculus [6] is listed as less than 80%. Also, the outcome on Mu-type opioid receptor [3] was inactive. Further, at Mu-type opioid receptor [5], the concentration giving a half-maximal response (EC50) lay in the range of 0.1 to 0.86 nM.

`Cc1cc(O)cc(C)c1C[C@H](N)C(=O)N1CCC[C@H]1C(=O)N[C@@H](Cc1ccccc1)C(=O)N[C@@H](Cc1ccccc1)C(=O)N[C@@H](CCC(N)=O)C(=O)N[C@@H](Cc1ccccc1)C(=O)N[C@@H](CCC(N)=O)C(=O)N[C@@H](Cc1ccccc1)C(=O)N[C@@H](CCCCN)C(N)=O` (H-[Dmt]PFFQFQFK-NH2): on Mu-type opioid receptor [1], the inhibition constant (Ki) was in the range of 5 to 141 nM. As to `Cc1cc(O)cc(C)c1C[C@H](N)C(=O)N[C@H](CCCNC(=N)N)C(=O)N[C@H]1Cc2ccccc2CN(CCC(=O)N[C@@H](Cc2ccccc2)C(=O)N[C@@H](CCC(N)=O)C(=O)N[C@@H](Cc2ccccc2)C(=O)N[C@@H](CCC(N)=O)C(=O)N[C@@H](Cc2ccccc2)C(=O)N[C@@H](CCCCN)C(N)=O)C1=O` (H-[Dmt][dR][X1]FQFQFK-NH2), at Mu-type opioid receptor [1], the Ki was in the range of 5 to 141 nM. In the case of `Cc1cc(O)cc(C)c1C[C@H](N)C(=O)N[C@H](CCCNC(=N)N)C(=O)N[C@@H](Cc1ccccc1)C(=O)N[C@@H](Cc1ccccc1)C(=O)N[C@@H](CCC(N)=O)C(=O)O`, the outcome with Mus musculus [7] was Active. This compound displayed an EC50 at Mu-type opioid receptor [5] of 0.28 nM. Further, the Ki on Mu-type opioid receptor [1] is 0.34 nM.

Turning to H-FEFQFK-NH2, the remaining at 72 h in data set [8] was 20%. The same measure, in the same setting: the value for H-FQFQFK-NH2 was 20%.
